Molecules are shown by their SMILES. A value given as a limit tells only on which side of the number the result lay.

The test system of assay [1] is Rattus norvegicus. Description: Antihypertensive activity in spontaneously hypertensive rats after peroral administration. In kind it is functional. In outline: (§1)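 SHR, 3-day test. After about 20 min prewarming at 37 °C, indirect systolic pressure by tail cuff at 0 (control), 22, 24, 26 and 46 h. Oral dosing at 0 and 22 h, at 100 mg/kg unless footnoted otherwise. Groups of five rats; maximum mean fall from the control reading is rated in bands (<25, 25-34, 35-44, ≥45 mmHg).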

The species named for assay [2] is Rattus norvegicus. Briefly: Intrinsic sympathomimetic action in reserpinized rats. It is filed as functional. In outline: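 Reserpinized rats given 0.3 mg/kg iv. Read-out is increase in heart rate (bpm), mean ± SEM, n = 3-6.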
For assay [3], the system named is Rattus norvegicus. Description: Vasodilator activity in ganglion blocked rats. Values denote percent change in mean arterial blood pressure 30 minutes after dosing rats at 3 mg/kg intravenously. It is filed as functional. To be noted: route intravenous. In outline:
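Male Wistar rats (275-450 g), urethane 800 mg/kg plus chloralose 60 mg/kg ip, then chlorisondamine 2.5 mg/kg ip for ganglion block. Angiotensin II infused iv at 0.25 or 0.35 μg/min to a new steady pressure. Drug given iv over 3 min; femoral mean arterial pressure recorded at 30 min as % change ± SEM.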

Assay [4] concerns Rattus norvegicus. Briefly: Antihypertensive activity in spontaneously hypertensive rats after peroral administration,. In kind it is functional. In outline: as §1
Assay [5] has as its system Rattus norvegicus. Description: The compound was tested for antihypertensive activity in spontaneously hypertensive rats after peroral administration, dosed at 30 mg/kg. In kind it is functional. The note with it: route oral. In outline:
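Conscious spontaneously hypertensive rats, groups of five per compound. Given orally at 0 and 22 h. Before tail-cuff readings, rats were prewarmed to 37 °C for about 20 min. Indirect systolic pressure was read at 0 (control), 22, 24, 26 and 46 h. Activity was scored from the maximum mean fall from control: under 25 mmHg (±), 25-34 (+), 35-44 (++), 45 mmHg and over (+++).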

Assay [6] concerns Rattus norvegicus. Description: The compound was tested for antihypertensive activity in spontaneously hypertensive rats after peroral administration. Activity value is 35-44 mmHg. It is filed as functional. In outline:
as §1

In assay [7] the target is T1, Adrenergic receptor beta (Rattus norvegicus) (UniProt P18090+P10608+P26255). Briefly: Beta-adrenergic receptor blockade activity in conscious normotensive rats at a dose of 0.5 mg/kg. It is filed as functional, organism-based. Further details: dose 0.5 mg/kg.
Assay [8] deals with T1, Adrenergic receptor beta (Rattus norvegicus). Briefly: The compound was tested for beta-adrenergic receptor blockade activity in conscious normotensive rats at a dose of 2 mg/kg. It is filed as functional, organism-based. Further details: dose 2 mg/kg.
The subject of assay [9] is Rattus norvegicus. Description: The compound was tested for antihypertensive activity in spontaneously hypertensive rats after peroral administration, Activity value is <25 mmHg. In kind it is functional. In short, it runs like this: as §1

`CC(C)(Cc1c[nH]c2ccccc12)NCC(O)COc1ccccc1` (configuration not stated) returned an Actvity with Rattus norvegicus [1] of less than 25 mmHg. This compound also had an Activity in the assay listed under Rattus norvegicus [2] of 141 beats min-1. The “Delta MAP” value in the assay with Rattus norvegicus [3] is given as -26%.
In the assay on Rattus norvegicus [4], `CCC(C)c1ccccc1OCC(O)CNC(C)(C)Cc1c[nH]c2ccccc12` (configuration not stated) displayed an Actvity of less than 25 mmHg. The compound further had an Activity in the assay listed under Rattus norvegicus [2] of -8 beats min-1. Moreover, in the assay with Rattus norvegicus [3], the “Delta MAP” value was determined as 22%.
`Cc1cc(Cl)ccc1OCC(O)CNC(C)(C)Cc1c[nH]c2ccccc12` (configuration not stated): the “Delta MAP” value in the assay with Rattus norvegicus [3] stood at 11%.
The compound `CC(C)NCC(O)COc1cccc2[nH]ccc12` (configuration not stated) [PINDOLOL] returned an Actvity with Rattus norvegicus [5] of less than 25 mmHg. In the assay listed under Rattus norvegicus [2], this compound displayed an Activity of 120 beats min-1. Further, the “Delta MAP” value in the assay with Rattus norvegicus [3] was -32%.
`Cc1cccc(OCC(O)CNC(C)(C)Cc2c[nH]c3ccccc23)c1C` (configuration not stated): the Actvity in the assay on Rattus norvegicus [6] came out at 44 mmHg. Moreover, the “Delta MAP” value in the assay with Rattus norvegicus [3] was found to be 8%. The inhibition in assay [7] was found to be 79%.
In the assay with Rattus norvegicus [1], `CC(C)NCC(O)COc1cccc2ccccc12` (configuration not stated) [PROPRANOLOL] came in with an Actvity of less than 25 mmHg.
In turn, `Cc1ccc(OCC(O)CNC(C)(C)Cc2c[nH]c3ccccc23)c(C)c1` (configuration not stated) returned an Actvity with Rattus norvegicus [1] of 34 mmHg. In addition, the “Delta MAP” value in the assay on Rattus norvegicus [3] is listed as 13%.
In the assay on Rattus norvegicus [4], `Cc1cccc(C)c1OCC(O)CNC(C)(C)Cc1c[nH]c2ccccc12` (configuration not stated) displayed an Actvity of less than 25 mmHg. For the same compound, the “Delta MAP” value in the assay with Rattus norvegicus [3] was -4%.
In the assay with Rattus norvegicus [1], `Cc1cc(S(C)(=O)=O)ccc1OCC(O)CNC(C)(C)Cc1c[nH]c2ccccc12` (configuration not stated) displayed an Actvity of less than 25 mmHg. The “Delta MAP” value with Rattus norvegicus [3] is on record as -8%.
Compound `CC(C)(Cc1c[nH]c2ccccc12)NCC(O)COc1ccccc1C#N` (configuration not stated) [BUCINDOLOL] displayed an Actvity in the assay with Rattus norvegicus [1] of 45 mmHg. In the assay filed under Rattus norvegicus [2], this compound gave an Activity of 77 beats min-1. Further, the “Delta MAP” value with Rattus norvegicus [3] is -26%. This compound came in with an inhibition in assay [8] of 71%.
In the assay on Rattus norvegicus [1], `Cc1ccccc1OCC(O)CNC(C)(C)Cc1c[nH]c2ccccc12` (configuration not stated) gave an Actvity of 34 mmHg. The compound also gave an Activity in the assay filed under Rattus norvegicus [2] of 100 beats min-1. Moreover, the “Delta MAP” value in the assay with Rattus norvegicus [3] is on record as -18%.
For the compound `CC(C)(Cc1c[nH]c2ccccc12)NCC(O)COc1ccccc1[N+](=O)[O-]` (configuration not stated), the Actvity in the assay with Rattus norvegicus [1] is reported as less than 25 mmHg. In the assay listed under Rattus norvegicus [2], this compound registered an Activity of 106 beats min-1. Further, in the assay on Rattus norvegicus [3], the “Delta MAP” value is -38%.
Take `CC(C)(Cc1c[nH]c2ccccc12)NCC(O)COc1ccccc1-c1ccccc1` (configuration not stated): the Actvity in the assay with Rattus norvegicus [4] is reported as less than 25 mmHg. Moreover, the “Delta MAP” value in the assay with Rattus norvegicus [3] amounted to 12%.
Compound `CC(C)(Cc1c[nH]c2ccccc12)NCC(O)COc1ccccc1N` (configuration not stated) showed an Actvity with Rattus norvegicus [1] of 44 mmHg. The same compound showed an Activity in the assay listed under Rattus norvegicus [2] of 105 beats min-1. Further, the “Delta MAP” value in the assay with Rattus norvegicus [3] was -11%.
Consider `CC(C)(Cc1c[nH]c2ccccc12)NCC(O)COc1ccccc1C1CCCCC1` (configuration not stated), for which the Actvity in the assay with Rattus norvegicus [1] is reported as less than 25 mmHg. In the assay with Rattus norvegicus [3], the “Delta MAP” value is reported as 18%.
Turning to `CC(C)(Cc1c[nH]c2ccccc12)NCC(O)COc1ccccc1F` (configuration not stated), the Actvity with Rattus norvegicus [9] was less than 25 mmHg. Moreover, the “Delta MAP” value in the assay with Rattus norvegicus [3] was -33%. In assay [7], this compound showed an inhibition of 58%.
With `CSc1ccccc1OCC(O)CNC(C)(C)Cc1c[nH]c2ccccc12` (configuration not stated), the “Delta MAP” value in the assay on Rattus norvegicus [3] was -29%.
In the assay with Rattus norvegicus [1], `CC(C)(Cc1c[nH]c2ccccc12)NCC(O)COc1ccccc1C(F)(F)F` (configuration not stated) displayed an Actvity of 44 mmHg. Moreover, the Activity in the assay listed under Rattus norvegicus [2] was found to be 88 beats min-1. Further, the “Delta MAP” value in the assay on Rattus norvegicus [3] is on record as -34%.
On the same counts, the results for `CC(C)(Cc1c[nH]c2ccccc12)NCC(O)COc1ccccc1C(N)=O` (configuration not stated) are 44 mmHg, 74 beats min-1 and -25%.
